Measured values from ChEMBL document CHEMBL1811874, “The effect of sulfonate leaving groups on the hypoxia-selective toxicity of nitro analogs of the duocarmycins” (Bioorg Med Chem, 2011).
Converted amounts (≈) assume the structure as drawn.

Legend:
[1] = system: SK-OV-3; experiment: Hypoxic cytotoxicity ratio, ratio of IC50 for human SKOV3 cells in oxic (aerobic) condition to IC50 for human SKOV3 cells in hypoxic (anoxic) conditions; assay type: functional
In short: (§1)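 HCR was calculated as IC50(oxic)/IC50(hypoxic) after 4 h drug exposure at 20% O₂ or <20 ppm O₂, with SRB read-out 5 days later.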

[2] = Solubility in alphaMEM culture medium containing 5% FCS at 22 degC; assay type: physicochemical
In short: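 Solubility was measured in αMEM with 5% FCS, equilibrated with 5% CO₂/air, at 22 °C.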

[3] = system: SK-OV-3; experiment: Cytotoxicity against human SKOV3 cells assessed as reduction of cell density incubated for 4 hrs in oxic (aerobic) condition measured 5 days post dose by SRB assay; assay type: functional, cell-based
In short: (§2)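 Log-phase monolayers given a 4 h drug exposure under aerobic (20% O₂) or anoxic (<20 ppm O₂) conditions. Cells were then stained with sulforhodamine B 5 days later. IC50 was interpolated as the concentration that cut cell density to 50% of same-plate controls. Values are means of two to seven experiments.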

[4] = system: SK-OV-3; experiment: Cytotoxicity against human SKOV3 cells assessed as reduction of cell density incubated for 4 hrs in hypoxic (anoxic) condition measured 5 days post dose by SRB assay; assay type: functional, cell-based; in short: as §2
[5] = system: HT-29; experiment: Cytotoxicity against human HT-29 cells assessed as reduction of cell density incubated for 4 hrs in oxic (aerobic) condition measured 5 days post dose by SRB assay; assay type: functional, cell-based; in short: as §2
[6] = system: HT-29; experiment: Hypoxic cytotoxicity ratio, ratio of IC50 for human HT-29 cells in oxic (aerobic) condition to IC50 for human HT-29 cells in hypoxic (anoxic) conditions; assay type: functional; in short: as §1
[7] = system: HT-29; experiment: Cytotoxicity against human HT-29 cells assessed as reduction of cell density incubated for 4 hrs in hypoxic (anoxic) condition measured 5 days post dose by SRB assay; assay type: functional, cell-based; in short: as §2

Compound	solubility [2]	Ratio IC50 [1]	IC50 [3]	IC50 [4]	IC50 [5]	Ratio IC50 [6]	IC50 [7]
COc1cc2cc(C(=O)N3CC(COS(C)(=O)=O)c4c3cc(N)c3ccccc43)[nH]c2c(OC)c1OC (centres undefined)	15 µM (≈ 7.88 µg/mL)						
COc1cc2cc(C(=O)N3CC(CCl)c4c3cc([N+](=O)[O-])c3ccccc43)[nH]c2c(OC)c1OC (centres undefined)	5 µM (≈ 2.48 µg/mL)		4200 nM	1700 nM	3400 nM		1600 nM
COc1cc2cc(C(=O)N3CC(COS(C)(=O)=O)c4c3cc([N+](=O)[O-])c3ccccc43)[nH]c2c(OC)c1OC (centres undefined)	69 µM (≈ 38.3 µg/mL)	39	2200 nM	140 nM	1500 nM	4.6	310 nM
COc1cc2cc(C(=O)N3CC(COS(=O)(=O)C4CCCCC4)c4c3cc([N+](=O)[O-])c3ccccc43)[nH]c2c(OC)c1OC (centres undefined)	70 µM (≈ 43.7 µg/mL)	146	16000 nM	190 nM	9900 nM	26	440 nM
CN(C)CCOc1ccc2[nH]c(C(=O)N3CC(COS(=O)(=O)Cc4ccccc4)c4c3cc([N+](=O)[O-])c3ccccc43)cc2c1 (centres undefined)	91 µM (≈ 57.2 µg/mL)	1.8	270 nM	150 nM	240 nM	4	80 nM
COc1ccc(/C=C/C(=O)N2CC(COS(=O)(=O)Cc3ccccc3)c3c2cc([N+](=O)[O-])c2ccccc32)cc1O (centres undefined)	35 µM (≈ 20.1 µg/mL)	3.9	570 nM	160 nM	1000 nM	1.1	1000 nM
COc1cc2cc(C(=O)N3CC(COS(=O)(=O)c4ccc(C)cc4)c4c3cc([N+](=O)[O-])c3ccccc43)[nH]c2c(OC)c1OC (centres undefined)	89 µM (≈ 56.2 µg/mL)	72	8800 nM	220 nM	12000 nM	28	470 nM

Further lines, with some results ahead:

solubility [2]	Compound	Ratio IC50 [1]	IC50 [3]	IC50 [4]	IC50 [5]	Ratio IC50 [6]	IC50 [7]
22 µM (≈ 9.59 µg/mL)	Nc1cc2c(c3ccccc13)C(CCl)CN2C(=O)c1cc2cc(OCCO)ccc2[nH]1 (centres undefined)	0.8	3.3 nM	4.2 nM			
13 µM (≈ 6.06 µg/mL)	O=C(c1cc2cc(OCCO)ccc2[nH]1)N1CC(CCl)c2c1cc([N+](=O)[O-])c1ccccc21 (centres undefined)	3.8	9300 nM	3300 nM	6600 nM	1.1	5700 nM
29 µM (≈ 17.4 µg/mL)	Cc1ccc(S(=O)(=O)OCC2CN(C(=O)c3cc4cc(OCCO)ccc4[nH]3)c3cc([N+](=O)[O-])c4ccccc4c32)cc1 (centres undefined)	2.8	3000 nM	770 nM	3300 nM	0.81	2700 nM
